Source: ChEMBL document CHEMBL1134450, “Solid-phase synthesis of a nonpeptide RGD mimetic library: new selective alphavbeta3 integrin antagonists” (J Med Chem, 2001)
Where a SMILES comes first, the peptide text is derived from it. [ ]: non-standard residue; d: D form. NMeF = CN[C@@H](Cc1ccccc1)C(=O)O; azaGly = NNC(=O)O

Columns and labels:
[1] = biological target: Integrin alpha-V/beta-3 and alpha-IIb/beta 3 (Homo sapiens) (UniProt P05106+P06756+P08514); assay: Selectivity designates the quotient of affinities to integrins alpha v beta-3 and alpha IIb beta3; type: protein assay
Method in brief: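 Quotient of IC50 values from the immobilized-integrin competition assays: αvβ3 against biotinylated vitronectin and αIIbβ3 against biotinylated fibrinogen. Ligand at 1 µg/mL, 37 °C, 3 h, anti-biotin alkaline-phosphatase detection. IC50 came from sigmoid fits of triplicates.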

[2] = Partition coefficient (logP); type: physicochemical; details: octanol/water
Integrin alpha-V/beta-3 = Integrin alpha-V/beta-3 (Homo sapiens, UniProt P05106+P06756); assay: Inhibitory activity against vitronectin receptor (alpha V beta 3); type: protein-complex assay
Sequence of Integrin alpha-V/beta-3 (P05106 27-788 limits assumed): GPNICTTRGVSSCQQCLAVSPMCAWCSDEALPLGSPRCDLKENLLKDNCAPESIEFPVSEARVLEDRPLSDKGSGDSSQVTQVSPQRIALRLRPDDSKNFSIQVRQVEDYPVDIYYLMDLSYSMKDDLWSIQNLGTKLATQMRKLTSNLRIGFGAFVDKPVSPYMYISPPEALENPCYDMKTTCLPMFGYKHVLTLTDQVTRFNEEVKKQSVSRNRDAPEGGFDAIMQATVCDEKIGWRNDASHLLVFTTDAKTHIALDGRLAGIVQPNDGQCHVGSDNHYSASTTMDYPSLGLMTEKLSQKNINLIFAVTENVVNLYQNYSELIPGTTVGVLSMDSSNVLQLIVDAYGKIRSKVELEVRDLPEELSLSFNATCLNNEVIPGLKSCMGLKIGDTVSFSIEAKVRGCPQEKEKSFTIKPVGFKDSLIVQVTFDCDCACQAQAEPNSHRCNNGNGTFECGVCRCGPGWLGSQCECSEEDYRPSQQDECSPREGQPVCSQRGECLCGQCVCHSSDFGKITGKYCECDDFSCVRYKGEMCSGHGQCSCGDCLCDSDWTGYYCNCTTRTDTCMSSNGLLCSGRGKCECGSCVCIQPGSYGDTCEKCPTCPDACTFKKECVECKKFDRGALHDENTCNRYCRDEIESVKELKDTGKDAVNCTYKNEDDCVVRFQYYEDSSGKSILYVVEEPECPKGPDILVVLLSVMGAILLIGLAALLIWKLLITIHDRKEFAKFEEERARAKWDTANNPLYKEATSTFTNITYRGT
Sequence of Integrin alpha-V/beta-3 (P06756 31-889 limits assumed): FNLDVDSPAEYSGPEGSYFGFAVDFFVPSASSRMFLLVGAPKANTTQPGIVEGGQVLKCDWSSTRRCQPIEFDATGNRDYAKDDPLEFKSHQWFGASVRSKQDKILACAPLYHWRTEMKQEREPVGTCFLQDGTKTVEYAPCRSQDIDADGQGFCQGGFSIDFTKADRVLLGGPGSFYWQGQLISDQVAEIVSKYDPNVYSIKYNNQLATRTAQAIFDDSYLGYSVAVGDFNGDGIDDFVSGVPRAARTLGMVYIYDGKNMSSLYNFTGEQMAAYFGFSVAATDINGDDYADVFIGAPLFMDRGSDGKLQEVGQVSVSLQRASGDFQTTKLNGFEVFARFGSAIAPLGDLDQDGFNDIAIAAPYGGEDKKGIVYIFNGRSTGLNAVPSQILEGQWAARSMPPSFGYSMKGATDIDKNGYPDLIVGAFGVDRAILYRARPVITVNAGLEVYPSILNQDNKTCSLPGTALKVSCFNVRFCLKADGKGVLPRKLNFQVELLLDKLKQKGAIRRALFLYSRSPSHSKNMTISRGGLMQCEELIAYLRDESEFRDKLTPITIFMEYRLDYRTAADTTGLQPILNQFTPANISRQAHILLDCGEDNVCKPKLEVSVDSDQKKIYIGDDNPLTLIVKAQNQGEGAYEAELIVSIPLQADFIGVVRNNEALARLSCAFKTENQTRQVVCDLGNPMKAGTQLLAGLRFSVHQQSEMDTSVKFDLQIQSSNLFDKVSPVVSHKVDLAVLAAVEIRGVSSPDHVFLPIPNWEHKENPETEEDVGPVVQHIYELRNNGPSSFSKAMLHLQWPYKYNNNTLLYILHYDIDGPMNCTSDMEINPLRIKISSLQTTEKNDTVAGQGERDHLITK
Sequence of Integrin alpha-V/beta-3 (P06756 891-1048 limits assumed): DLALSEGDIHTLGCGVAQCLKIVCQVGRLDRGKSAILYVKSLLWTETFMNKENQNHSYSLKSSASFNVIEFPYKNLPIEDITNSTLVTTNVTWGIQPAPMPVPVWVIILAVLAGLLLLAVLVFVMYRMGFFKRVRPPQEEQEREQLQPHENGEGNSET
Method in brief: (§1)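 Solid-phase competition binding. αvβ3 was recombinant, from baculovirus, purified on LM609 antibody column, paired with biotinylated human vitronectin. αIIbβ3 was paired with biotinylated human fibrinogen. Integrins coated at 1 µg/mL, blocked, then compounds serially diluted and co-incubated with ligand (1 µg/mL), 37 °C, 3 h. Read-out was alkaline-phosphatase anti-biotin.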

[3] = biological target: Integrin alpha-IIb/beta-3 (Homo sapiens, UniProt P05106+P08514); assay: Inhibitory activity against alpha IIb beta 3 integrin; type: protein-complex assay; method in brief: as §1
Sequence of Integrin alpha-IIb/beta-3 (P05106 27-788 limits assumed): as the sequence (P05106 27-788 limits assumed) above
Sequence of Integrin alpha-IIb/beta-3 (P08514 32-887 limits assumed): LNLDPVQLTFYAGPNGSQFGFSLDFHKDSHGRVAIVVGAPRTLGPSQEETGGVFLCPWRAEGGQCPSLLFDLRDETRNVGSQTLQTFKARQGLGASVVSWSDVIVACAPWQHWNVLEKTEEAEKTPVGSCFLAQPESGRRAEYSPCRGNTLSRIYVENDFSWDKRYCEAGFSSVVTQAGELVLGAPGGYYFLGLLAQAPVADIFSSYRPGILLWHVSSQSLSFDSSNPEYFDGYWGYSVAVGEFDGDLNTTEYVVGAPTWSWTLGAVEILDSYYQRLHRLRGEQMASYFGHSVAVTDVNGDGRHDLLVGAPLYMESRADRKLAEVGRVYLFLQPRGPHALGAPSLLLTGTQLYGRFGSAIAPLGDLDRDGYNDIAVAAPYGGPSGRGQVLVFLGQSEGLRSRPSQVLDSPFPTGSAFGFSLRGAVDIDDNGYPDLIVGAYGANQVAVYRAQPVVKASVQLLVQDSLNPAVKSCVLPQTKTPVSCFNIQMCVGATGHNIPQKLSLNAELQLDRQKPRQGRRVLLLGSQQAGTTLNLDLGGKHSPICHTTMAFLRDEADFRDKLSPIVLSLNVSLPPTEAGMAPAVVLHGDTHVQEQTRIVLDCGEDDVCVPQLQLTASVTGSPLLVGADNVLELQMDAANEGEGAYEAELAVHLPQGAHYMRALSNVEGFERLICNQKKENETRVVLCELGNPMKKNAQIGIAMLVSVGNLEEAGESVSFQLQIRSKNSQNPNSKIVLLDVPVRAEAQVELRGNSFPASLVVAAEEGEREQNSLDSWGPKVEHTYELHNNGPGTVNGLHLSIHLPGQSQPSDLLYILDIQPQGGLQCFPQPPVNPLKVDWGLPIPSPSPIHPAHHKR
Sequence of Integrin alpha-IIb/beta-3 (P08514 891-1039 limits assumed): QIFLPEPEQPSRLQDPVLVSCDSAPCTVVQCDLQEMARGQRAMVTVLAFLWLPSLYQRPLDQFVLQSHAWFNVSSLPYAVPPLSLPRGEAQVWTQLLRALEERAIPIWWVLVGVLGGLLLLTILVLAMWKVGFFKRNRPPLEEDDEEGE

Row | Compound | Selectivity [1] | logP [2] | IC50 (Integrin alpha-V/beta-3) [nM] | IC50 [3] [nM]
1 | CC(C)[C@@H]1NC(=O)[C@H](CCCN=C(N)N)NC(=O)NNC(=O)[C@H](CC(=O)O)NC(=O)[C@H](Cc2ccccc2)N(C)C1=O (cyclo(D[azaGly]RV[NMeF])) | 270 |  |  | 
2 | COc1ccc(C(CC(=O)O)CC(=O)NNC(=O)c2cccc(NC(=N)N)c2)cc1 (stereo unspecified) |  | 1 | 1 | > 1000
3 | CC(N)=Nc1cccc(C(=O)NNC(=O)CC(CC(=O)O)c2ccc(Br)cc2)c1 (stereo unspecified) |  | 2.27 | 40 | > 1000
4 | Cc1ccnc(NCCCCC(=O)NNC(=O)NCCC(=O)O)c1 |  | -0.07 | 1400 | 
5 | COc1ccc(C(CC(=O)O)NC(=O)NNC(=O)c2cccc(N=C(N)N)c2)cc1 (stereo unspecified) |  | 0.58 | 0.9 | > 1000
6 | N=C(N)Nc1cccc(C(=O)NNC(=O)NC(CC(=O)O)C(N)=O)c1 (stereo unspecified) | > 70 |  |  | 
7 | NC(N)=Nc1cccc(C(=O)NNC(=O)NC(CC(=O)O)c2cccc3ccccc23)c1 (stereo unspecified) |  | 1.7 | 27 | > 10000
8 | Cc1ccnc(NCCCCC(=O)NNC(=O)NC(CC(=O)O)c2ccccc2)c1 (stereo unspecified) |  | 1.64 | 37 | > 10000
9 | Cc1ccnc(NCCCCC(=O)NNC(=O)CC(CC(=O)O)c2cc(Cl)cc(Cl)c2)c1 (stereo unspecified) |  | 3.19 | 9 | > 10000
10 | CC(C)[C@@H]1NC(=O)[C@H](CCCN=C(N)N)NC(=O)CNC(=O)[C@H](CC(=O)O)NC(=O)[C@H](Cc2ccccc2)NC1=O (cyclo(DGRVF)) | 415 |  |  | 
11 | Cc1ccnc(NCCCCC(=O)NNC(=O)CC(CC(=O)O)c2ccc(-c3ccccc3)cc2)c1 (stereo unspecified) | 1000 |  | 3 | 
12 | CC(=N)Nc1cccc(C(=O)NNC(=O)CC(CC(=O)O)c2ccc(F)cc2)c1 (stereo unspecified) |  | 1.6 | 160 | > 1000
13 | Cc1ccnc(NCCCCC(=O)NNC(=O)NC(CC(=O)O)c2ccc(Br)cc2)c1 (stereo unspecified) |  | 2.47 | 7 | 
14 | Cc1ccnc(NCCCCC(=O)NNC(=O)CC(CC(=O)O)c2ccc(Cl)cc2)c1 (stereo unspecified) |  | 2.63 | 15 | 
15 | Cc1ccnc(NCCCCC(=O)NNC(=O)NC(CC(=O)O)c2cccc3ccccc23)c1 (stereo unspecified) |  | 2.64 | 140 | 
16 | Cc1ccnc(NCCCCC(=O)NNC(=O)NC(CC(=O)O)c2cc(Cl)cc(Cl)c2)c1 (stereo unspecified) |  | 2.76 | 80 | > 10000
17 | N=C(N)Nc1cccc(C(=O)NNC(=O)NC(CC(=O)O)c2ccc(Br)cc2)c1 (stereo unspecified) |  | 1.53 | 1 | > 1000
18 | NC(=O)C(CC(=O)O)NC(=O)NNC(=O)c1cccc(N=C(N)N)c1 (stereo unspecified) |  | -2.42 | 150 | > 10000
19 | CC(=N)Nc1cccc(C(=O)NNC(=O)CC(CC(=O)O)c2ccc(-c3ccccc3)cc2)c1 (stereo unspecified) |  | 3.11 | 26 | > 1000
20 | N=C(N)Nc1cccc(C(=O)NNC(=O)CC(CC(=O)O)c2ccc(Br)cc2)c1 (stereo unspecified) |  | 1.95 | 2 | > 1000
21 | N=C(N)Nc1cccc(C(=O)NNC(=O)CC(CC(=O)O)c2ccc(F)cc2)c1 (stereo unspecified) |  | 1.28 | 4 | > 1000
22 | Cc1ccnc(NCCCCC(=O)NNC(=O)CC(CC(=O)O)c2ccc(Br)cc2)c1 (stereo unspecified) |  | 2.9 | 6 | 9000
23 | CC(=N)Nc1cccc(C(=O)NNC(=O)CC(CC(=O)O)c2ccc(Cl)cc2)c1 (stereo unspecified) |  | 2 | 160 | 8000
24 | O=C(O)CC(CC(=O)NNC(=O)c1cccc(Nc2ccccn2)c1)c1cc(Cl)cc(Cl)c1 (stereo unspecified) |  | 3.54 | 210 | 
25 | N=C(N)NCCCCC(=O)NNC(=O)NC(CC(=O)O)c1ccccc1 (stereo unspecified) |  | -0.26 | 40 | 1000
26 | NC(N)=Nc1cccc(C(=O)NNC(=O)NC(CC(=O)O)c2ccc(F)cc2)c1 (stereo unspecified) |  | 0.86 | 6 | 1000

Results, then the molecule that gave them:

Row | Selectivity [1] | logP [2] | IC50 (Integrin alpha-V/beta-3) [nM] | IC50 [3] [nM] | Compound
27 |  | 1.31 | 37 | > 1000 | COc1ccc(C(CC(=O)O)CC(=O)NNC(=O)c2cccc(N=C(C)N)c2)cc1 (stereo unspecified)
28 |  | 2.23 | 35 |  | Cc1ccnc(NCCCCC(=O)NNC(=O)CC(CC(=O)O)c2ccc(F)cc2)c1 (stereo unspecified)
29 |  | 1.94 | 22 | > 10000 | COc1ccc(C(CC(=O)O)CC(=O)NNC(=O)CCCCNc2cc(C)ccn2)cc1 (stereo unspecified)
30 |  | 1.8 | 48 | > 10000 | Cc1ccnc(NCCCCC(=O)NNC(=O)NC(CC(=O)O)c2ccc(F)cc2)c1 (stereo unspecified)
31 |  | 1.68 | 2 | > 1000 | N=C(N)Nc1cccc(C(=O)NNC(=O)CC(CC(=O)O)c2ccc(Cl)cc2)c1 (stereo unspecified)
32 |  | 2.55 | 6 |  | CC(=N)Nc1cccc(C(=O)NNC(=O)CC(CC(=O)O)c2cc(Cl)cc(Cl)c2)c1 (stereo unspecified)
33 |  | 2.8 | 0.7 | 1000 | N=C(N)Nc1cccc(C(=O)NNC(=O)CC(CC(=O)O)c2ccc(-c3ccccc3)cc2)c1 (stereo unspecified)
34 |  | 2.2 | 0.3 | 7000 | Cc1ccnc(NCCCCC(=O)NNC(=O)NC(CC(=O)O)c2ccc(Cl)cc2)c1 (stereo unspecified)
35 | 1460 |  |  |  | CC(C)[C@@H]1NC(=O)[C@H](CCCN=C(N)N)NC(=O)CNC(=O)[C@H](CC(=O)O)NC(=O)[C@H](Cc2ccccc2)N(C)C1=O (cyclo(DGRV[NMeF]))
36 |  | 1.26 | 0.1 | 5500 | N=C(N)Nc1cccc(C(=O)NNC(=O)NC(CC(=O)O)c2ccc(Cl)cc2)c1 (stereo unspecified)
37 | 8 |  | 1000 | > 10000 | NCCCC[C@H](NC(=O)[C@@H]1CCCN1C(=O)[C@H](CO)NC(=O)[C@H](CC(=O)O)NC(=O)CNC(=O)[C@H](CCCN=C(N)N)NC(=O)CN)C(=O)O
38 |  | 3.17 | 130 |  | Cc1ccnc(NCCCCC(=O)NNC(=O)NC(CC(=O)O)c2ccc(OC(F)(F)F)cc2)c1 (stereo unspecified)
39 |  | 2.07 | 7 | > 10000 | Cc1ccnc(NCCCCC(=O)NNC(=O)CC(CC(=O)O)c2ccccc2)c1 (stereo unspecified)
40 |  | 2.24 | 2 | 1000 | N=C(N)Nc1cccc(C(=O)NNC(=O)CC(CC(=O)O)c2cc(Cl)cc(Cl)c2)c1 (stereo unspecified)
41 |  | 1.13 | 15 | > 10000 | N=C(N)Nc1cccc(C(=O)NNC(=O)CC(CC(=O)O)c2ccccc2)c1 (stereo unspecified)
42 |  | 1.52 | 42 | > 10000 | COc1ccc(C(CC(=O)O)NC(=O)NNC(=O)CCCCNc2cc(C)ccn2)cc1 (stereo unspecified)
43 |  | 0.7 | 0.8 | 8500 | N=C(N)Nc1cccc(C(=O)NNC(=O)NC(CC(=O)O)c2ccccc2)c1 (stereo unspecified)
44 |  | 2.23 | 3 | > 1000 | N=C(N)Nc1cccc(C(=O)NNC(=O)NC(CC(=O)O)c2ccc(OC(F)(F)F)cc2)c1 (stereo unspecified)
45 |  | 1.82 | 1 | > 1000 | NC(N)=Nc1cccc(C(=O)NNC(=O)NC(CC(=O)O)c2cc(Cl)cc(Cl)c2)c1 (stereo unspecified)
46 |  | 1.44 | 23 | > 10000 | CC(=N)Nc1cccc(C(=O)NNC(=O)CC(CC(=O)O)c2ccccc2)c1 (stereo unspecified)
